Measured values from the RNAGym collection of RNA variant scans (doi:10.1126/science.aae0568).
This sample holds only a part of the variants without activity.

B1: tRNA (parent)
chain: GUUCCGUUGGCGUAAUGGUAACGCGUCUCCCUCCUAAGGAGAAGACUGCGGGUUCGAGUCCCGUACGGAACG

Variants of: B1
Experiment: yeast fitness relative to wild type (ratio to wild type); higher = fitter; tRNA-Arg(CCU), competitive growth, 37 C, YPD
Summary of the method: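 Changes in genotype frequencies gave Darwinian fitness relative to wild type. Frequencies were read by 100-nucleotide paired-end sequencing of gene amplicons before and after pooled Saccharomyces cerevisiae strains, carrying tRNA-Arg(CCU) gene variants at the native locus, were competed in YPD at 37°C for 24 hours in six replicates. A genotype was kept only with ≥ 100 starting reads, and estimates < 0.5 were set to 0.5.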

Variant | yeast fitness
C24G G58C G68A | ≤ 0.5
G23A G39C | 0.752
C22U C30U C33U A45C C66U | ≤ 0.5
G23C C33G A42U | 0.556
C24U C34U C66U | 0.58
C24U A43U G56A | 0.837
G23A C29G U32G C34G A36G C62U | ≤ 0.5
G23C G41A A45C A65C | 0.583
G23C G38A | 0.696
G23A C31A A69C | ≤ 0.5
G23A A43U A65U | ≤ 0.5
G23A C33G U47A G68A | 0.539
C24U C27G U32C A65U | ≤ 0.5
G23C C29U C49A C61U | ≤ 0.5
G23A C31G G52A | ≤ 0.5
C24A G44A | 0.7
C24A U26G A43C A70G | ≤ 0.5
C24U A37G A43G | 0.516
C22U G63A | 0.81
G23U C24G C27U | ≤ 0.5
C22U C46A G58C C66U | ≤ 0.5

Variant | yeast fitness
C24G U26A G41C C66U | 0.608
C24U C30U | 0.744
G23A C30A U64A | ≤ 0.5
C24G C27U C33U G50C C66U | ≤ 0.5
C22U C31G U64A C66A | ≤ 0.5
C24A C33G A40C C55U | 0.888
C22U G52A C60U | 0.598
G23A C46U A65C | 0.54
C24G U59A A70U | ≤ 0.5
C24A C29G A45G | ≤ 0.5
C24A C29G A43C A70C | ≤ 0.5
C24G C49G G50C | ≤ 0.5
C24G C27A U32C U64A | ≤ 0.5
C24A U26G G56C | ≤ 0.5
G23C A70U | 0.717
G23A C46U | 0.646
C22U U26C | 0.667
C24A A36U C55A C66U | ≤ 0.5
C24G G50C A70G | ≤ 0.5
C22U G48A A69C | 0.741
C24A A42C U47A G63C A69C | ≤ 0.5

Variant | yeast fitness
C24G A45C C46G C60G A69U | ≤ 0.5
G23A C34A A43U U47C C62G C66A | 0.689
G23U C49G A70U | ≤ 0.5
G23C C31U G48A C49U | ≤ 0.5
C24U A37G A45U C55U | 0.708
C24G U35A A40C G52A C60A C61G | ≤ 0.5
C22U C61U | 0.72
C24A C31U U53A | 0.786
C24U C27G C55G G68A | 0.526
G23C U59C | 0.583
C22U C30G A36U C46G | ≤ 0.5
C24U A42U G52C | 0.578
C24A U26A C55A C66U | ≤ 0.5
G23A U47C C55U A69C | ≤ 0.5
C22U G23A U54G A57U | ≤ 0.5
C24A U26G C30G A43U C62U | 0.549
G23A A43U C62U | 0.751
G23A C24G A40U A65U | ≤ 0.5
C22U U28C U54A A69U | ≤ 0.5
C24U C46A A69G | 0.996
C22U G48A A65U | 0.773

Variant | yeast fitness
C24G C31U C34U C49U A69C | ≤ 0.5
C22U C30U A37G | 0.526
C24G C31G | 0.773
G23C C33U | 0.544
C24G C29U C49U | ≤ 0.5
C24A G63C A69C | 0.621
C22U G25A G67C | 0.535
C24A U32C C62U | ≤ 0.5
C24G G41A | 0.619
C24U C30G A45C C61G | 0.568
C24U A36U C46G C62A A69C | ≤ 0.5
C24U C31A G56C | 0.544
C24U C33G U59C U64A | 0.686
G23A C30U C33A A43G G48C A57G | ≤ 0.5
G23C C33U A57U G67A | 0.512
C24G G38C | 0.566
C24G G39A A70C | ≤ 0.5
C24A C31U G51A C62A | ≤ 0.5
C24G A65U G67C | ≤ 0.5
C24G C34G A43U | ≤ 0.5
C24A A40C A69C | ≤ 0.5
